The test system of one assay is KB. The experiment in a line: Antiproliferative activity against human KB cells after 72 hrs by methylene blue staining. In kind it is functional, cell-based. A digest of the protocol: (§1)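 Log-phase cells kept in RPMI-1640 with 5% fetal bovine serum, seeded at 5000 cells/mL/well, then exposed to a range of drug concentrations for 72 h. Growth read by methylene blue dye assay. IC50, the concentration giving 50% growth inhibition relative to untreated control, derived graphically. Doxorubicin served as positive control.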

The subject of the next assay is MKN-45. The experiment in a line: Antiproliferative activity against human MKN45 cells after 72 hrs by methylene blue staining. The format is functional, cell-based. The note with it: MKN-45, 72 h. The essentials:
as §1

Another assay relates to NCI-H460. Kind of assay: Antiproliferative activity against human H460 cells after 72 hrs by methylene blue staining. In kind it is functional, cell-based. The note with it: NCI-H460, 72 h. The essentials: as §1
The target of another assay is Histone deacetylase. Kind of assay: Inhibition of human HDAC after 30 mins. In kind it is protein assay.

Molecules are shown by their SMILES. Some results are limits rather than exact numbers.

As a reminder, the IC50 is the concentration that gives 50% inhibition. A lower IC50 goes with greater potency in that assay. On to `O=C(c1ccc(O)cc1)n1nnc2ccccc21`, for which the IC50 with KB came to 577 nM; in the assay on MKN-45, 385 nM; in the assay with NCI-H460 it was 662 nM.

With `COc1cccc2c1C(=O)c1c(O)c3c(c(O)c1C2=O)C[C@@](O)(C(=O)CO)C[C@@H]3O[C@H]1C[C@H](N)[C@H](O)[C@H](C)O1` [DOXORUBICIN], the values for the IC50 in the assay with KB and in the assay with NCI-H460 were 0.23 nM and 0.38 nM, respectively.

With `COc1cc(C(=O)On2nnc3ccccc32)cc(OC)c1OC`, the IC50 in the assay on KB amounted to 1.2 nM; with MKN-45, 1.5 nM; in the assay on NCI-H460, 2.4 nM; against Histone deacetylase, 9400 nM.

With `COc1cc(OC)cc(C(=O)n2nnc3ccccc32)c1`, the IC50 in the assay with KB came out at 434 nM; with MKN-45, 419 nM; in the assay on NCI-H460 it was 491 nM.

For `COc1cc(OC)cc(C(=O)On2nnc3ccc(OC)cc32)c1`, the IC50 with KB came out at 35 nM; with MKN-45, 36 nM; with NCI-H460, 80 nM; against Histone deacetylase it was 87500 nM.

For `O=C(c1ccccc1)n1nnc2ccccc21`, the IC50 in the assay with KB was determined as 666 nM; in the assay on MKN-45, 668 nM; in the assay with NCI-H460, 750 nM.

Regarding `COc1ccc(C(=O)On2nnc3ccccc32)cc1`, the IC50 in the assay with KB turned out to be 43 nM; in the assay on MKN-45, 39 nM; in the assay on NCI-H460 it was 52 nM; against Histone deacetylase, 73100 nM.

For `O=C(c1cc(O)c(O)c(O)c1)n1nnc2ccccc21`, the values for the IC50 in the assay with KB, with MKN-45 and with NCI-H460 were 392 nM, 334 nM and 332 nM, respectively.

For `COc1ccc2nnn(OC(=O)c3ccccc3)c2c1`, the IC50 in the assay on KB is 209 nM; in the assay with MKN-45 it was 206 nM; in the assay with NCI-H460 it was 295 nM.

As for `COc1cc(C(=O)n2nnc3ccccc32)cc(OC)c1OC`, the IC50 in the assay with KB came to 291 nM; in the assay on MKN-45, 275 nM; in the assay with NCI-H460, 480 nM.

On to `COc1ccc(C(=O)n2nnc3ccccc32)cc1`, for which the IC50 in the assay with KB was found to be 501 nM; in the assay on MKN-45 it was 500 nM; in the assay on NCI-H460, 662 nM.

`COc1cc(OC)cc(C(=O)On2nnc3ccccc32)c1`: the IC50 with KB was 37 nM; in the assay on MKN-45 it was 30 nM; in the assay with NCI-H460, 42 nM; on Histone deacetylase, 61100 nM.

With `O=C(On1nnc2ccccc21)c1ccc(O)cc1`, the IC50 is 88 nM with KB, 49 nM in the assay on MKN-45 and 98 nM with NCI-H460.

With `O=C(On1nnc2ccccc21)c1cc(O)c(O)c(O)c1`, the IC50 with KB was 18 nM; in the assay with MKN-45, 17 nM; with NCI-H460, 41 nM; against Histone deacetylase, more than 100000 nM.

For `COc1ccc2nnn(OC(=O)c3ccc(O)cc3)c2c1`, the results for the IC50 with KB, in the assay with MKN-45 and in the assay on NCI-H460 were 149 nM, 184 nM and 216 nM, respectively.

As to `O=C(c1cc(O)cc(O)c1)n1nnc2ccccc21`, the IC50 amounted to 575 nM with KB, 521 nM in the assay on MKN-45 and 559 nM with NCI-H460.

With `O=C(On1nnc2ccccc21)c1cc(O)cc(O)c1`, the IC50 in the assay on KB was 67 nM; with MKN-45, 28 nM; in the assay on NCI-H460, 52 nM.

As for `COc1ccc2nnn(OC(=O)c3cc(OC)c(OC)c(OC)c3)c2c1`, the IC50 in the assay on KB was 11 nM; with MKN-45, 8 nM; with NCI-H460, 23 nM; against Histone deacetylase, 58100 nM.

In the case of `O=C(On1nnc2ccccc21)c1ccccc1`, the IC50 with KB was 104 nM; with MKN-45, 97 nM; in the assay on NCI-H460 it was 195 nM.

With `COc1ccc(C(=O)On2nnc3ccc(OC)cc32)cc1`, the IC50 with KB amounted to 97 nM; with MKN-45 it was 93 nM; in the assay on NCI-H460 it was 95 nM.

Turning to `COc1ccc2nnn(OC(=O)c3cc(O)cc(O)c3)c2c1`, the results for the IC50 in the assay with KB, in the assay with MKN-45 and with NCI-H460 were 153 nM, 93 nM and 195 nM, respectively.

For the compound `COc1ccc2nnn(OC(=O)c3cc(O)c(O)c(O)c3)c2c1`, the IC50 in the assay with KB stood at 81 nM; with MKN-45 it was 36 nM; in the assay with NCI-H460, 117 nM.

These data come from ChEMBL document CHEMBL1287780, “Discovery of 1H-benzo[d][1,2,3]triazol-1-yl 3,4,5-trimethoxybenzoate as a potential antiproliferative agent by inhibiting histone deacetylase” (Bioorg Med Chem, 2010).
